Results of several laboratories.

SMILES | target | test | system | conditions | measurement | value
CC[C@]1(O)C[C@H]2CN(CCc3c([nH]c4ccccc34)[C@@](C(=O)OC)(c3cc4c(cc3OC)N(C=O)[C@H]3[C@@](O)(C(=O)OC)[C@H](OC(C)=O)[C@]5(CC)C=CCN6CC[C@]43[C@@H]65)C2)C1 | Organic cation/carnitine transporter 2 (SLC22A5, Homo sapiens, UniProt O76082) | transporter uptake, inhibitor | HEK293 | 100 µM | remaining activity | 33.6%
COc1ncccc1-c1cnn2ccc(N3CCN(C(=O)OC(C)C)CC3)nc12 | Serine/threonine-protein kinase SBK1 (SBK1, Homo sapiens, UniProt Q52WX2) | binding, competition with immobilised ligand |  | 1 µM | remaining binding | 84%
COc1cc(Nc2ncc(F)c(Nc3ccc4c(n3)NC(=O)C(C)(C)O4)n2)cc(OC)c1OC | Serine/threonine-protein kinase 38-like (STK38L, Homo sapiens, UniProt Q9Y2H1) | binding |  | 10 µM | inhibition | 48%
CCN(CC)CCCC[C@H](NC(=O)[C@H](CC(C)C)NC(=O)[C@H](C)NC(=O)[C@H](Cc1ccccc1)NC(=O)c1ccc(C(C)(C)C)cc1)C(=O)N[C@@H](CO)C(=O)OC | Bromodomain-containing protein 2, BD1 (BRD2, Homo sapiens, UniProt P25440) | thermal stability, DSF |  | 25 µM | ΔTm | 0.19 °C
Cc1nn(C)cc1-c1nc2c(N3CCN(Cc4ccc(Cl)cc4)CC3)c(Cl)cnc2[nH]1 | Receptor tyrosine-protein kinase erbB-3 (ERBB3, Homo sapiens, UniProt P21860) | binding, competition with immobilised ligand |  | 1 µM | remaining binding | 95%
C#Cc1n[nH]c2c(-c3cn(C(C)c4ccccn4)c(=O)[nH]c3=O)cc(F)cc12 (stereo not shown) | Insulin receptor (INSR, Homo sapiens, UniProt P06213) | enzyme activity, inhibitor |  | 1 µM | inhibition | 8.5%
Cn1c(=O)n(CCC(C)(C)O)c2cc(Nc3nc(N4CCCC(CO)C4)ncc3Cl)ccc21 (stereo not shown) | B-cell lymphoma 6 protein (BCL6, Homo sapiens, UniProt P41182) | protein level, degrader | SU-DHL-4 |  | Dmax | ~60%
Nc1ncc(-c2nc(N3CCOCC3)nc(N3CCOCC3)n2)c(C(F)F)n1 | Cyclin-dependent kinase 3 (CDK3, Homo sapiens, UniProt Q00526) | binding, competition with immobilised ligand |  | 10 µM | remaining binding | 88%
CCSC(=O)N1CCCCCC1 | Aldehyde dehydrogenase, mitochondrial (ALDH2, Homo sapiens, UniProt P05091) | enzyme activity, inhibitor |  |  | kinact/KI | 76 M⁻¹ s⁻¹
c1ccc(C(NCCNC(c2ccccc2)c2ccccc2)c2ccccc2)cc1 | Collagenase 3 (MMP13, Homo sapiens, UniProt P45452) | enzyme activity, inhibitor |  | 10 µM | inhibition | -10%
